Data as given in ChEMBL document CHEMBL3425481, “Design, synthesis and anticancer activity of matrine-1H-1,2,3-triazole-chalcone conjugates” (Bioorg Med Chem Lett, 2015).

What was measured:
[1] = Antiproliferative activity against mouse NIH/3T3 cells assessed as inhibition of cell proliferation incubated for 48 hrs by CCK8 assay; format: cell-based; conditions: NIH3T3, 48 h
In short: (§1)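 Human A549 lung, Hela cervical, Bel-7402 hepatocellular and MCF-7 breast cancer cells, plus mouse embryo fibroblast NIH3T3, tested for anti-proliferative activity by CCK-8 assay. For the matrine combination tests, the chalcone and matrine were used at a 1:1 molar ratio; values given as IC50.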

A549 [2] = assay: Antiproliferative activity against human A549 cells assessed as inhibition of cell proliferation incubated for 48 hrs by CCK8 assay; format: functional, cell-based; conditions: A549, 48 h; in short: as §1
HeLa = assay: Antiproliferative activity against human HeLa cells assessed as inhibition of cell proliferation incubated for 48 hrs by CCK8 assay; format: functional, cell-based; in short: as §1
MCF7 = assay: Antiproliferative activity against human MCF7 cells assessed as inhibition of cell proliferation incubated for 48 hrs by CCK8 assay; format: functional, cell-based; conditions: MCF7, 48 h; in short: as §1
A549 [3] = assay: Potency index, ratio of IC50 for 5-fluorouracil to IC50 for compound against human A549 cells incubated for 48 hrs by CCK8 assay; format: functional
A549 [4] = assay: Induction of apoptosis in human A549 cells incubated for 24 hrs by Annexin V-FITC/propidium iodide double staining based flow cytometry; format: functional, cell-based
A549 [5] = assay: Induction of apoptosis in human A549 cells assessed as viable cells level at 0.5 times antiproliferative IC50 incubated for 24 hrs by Annexin V-FITC/propidium iodide double staining based flow cytometry (reference value: 99.7%); format: functional
A549 [6] = assay: Induction of apoptosis in human A549 cells assessed as early apoptosis cells level at 0.5 times antiproliferative IC50 incubated for 24 hrs by Annexin V-FITC/propidium iodide double staining based flow cytometry (reference value: 0.116%); format: functional
A549 [7] = assay: Induction of apoptosis in human A549 cells assessed as late apoptosis cells level at 0.5 times antiproliferative IC50 incubated for 24 hrs by Annexin V-FITC/propidium iodide double staining based flow cytometry (reference value: 0.127%); format: functional
A549 [8] = assay: Induction of apoptosis in human A549 cells assessed as necrosis cells level at 0.5 times antiproliferative IC50 incubated for 24 hrs by Annexin V-FITC/propidium iodide double staining based flow cytometry (reference value: 0.042%); format: functional
A549 [9] = assay: Induction of apoptosis in human A549 cells assessed as viable cells level at IC50 incubated for 24 hrs by Annexin V-FITC/propidium iodide double staining based flow cytometry (reference value: 99.7%); format: functional
A549 [10] = assay: Induction of apoptosis in human A549 cells assessed as early apoptosis cells level at IC50 incubated for 24 hrs by Annexin V-FITC/propidium iodide double staining based flow cytometry (reference value: 0.116%); format: functional
A549 [11] = assay: Induction of apoptosis in human A549 cells assessed as late apoptosis cells level at IC50 incubated for 24 hrs by Annexin V-FITC/propidium iodide double staining based flow cytometry (reference value: 0.127%); format: functional
A549 [12] = assay: Induction of apoptosis in human A549 cells assessed as necrosis cells level at IC50 incubated for 24 hrs by Annexin V-FITC/propidium iodide double staining based flow cytometry (reference value: 0.042%); format: functional
A549 [13] = assay: Induction of apoptosis in human A549 cells assessed as early apoptosis cells level at 2 times antiproliferative IC50 incubated for 24 hrs by Annexin V-FITC/propidium iodide double staining based flow cytometry (reference value: 0.116%); format: functional
A549 [14] = assay: Induction of apoptosis in human A549 cells assessed as late apoptosis cells level at 2 times antiproliferative IC50 incubated for 24 hrs by Annexin V-FITC/propidium iodide double staining based flow cytometry (reference value: 0.127%); format: functional
A549 [15] = assay: Induction of apoptosis in human A549 cells assessed as necrosis cells level at 2 times antiproliferative IC50 incubated for 24 hrs by Annexin V-FITC/propidium iodide double staining based flow cytometry (reference value: 0.042%); format: functional
A549 [16] = assay: Antitumor activity against human A549 cells xenografted in Balb/ca-nu mouse assessed as tumor growth inhibition at 2.5 mg/kg, iv dosed every 3 days for total of 7 dosing rounds measured on day 10 after treatment; format: functional; conditions: read-out: TGI
In short: (§2)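 A549 xenograft in mice, dosed by tail vein injection every 3 days; vehicle saline plus 0.2% Tween 80. n = 8 per treatment group, 6 in the vehicle group. Mean ± SE.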

A549 [17] = assay: Antitumor activity against human A549 cells xenografted in Balb/ca-nu mouse assessed as tumor growth inhibition at 2.5 mg/kg, iv dosed every 3 days for total of 7 dosing rounds measured on day 12 after treatment; format: functional; conditions: read-out: TGI; in short: as §2
A549 [18] = assay: Antitumor activity against human A549 cells xenografted in Balb/ca-nu mouse assessed as tumor growth inhibition at 2.5 mg/kg, iv dosed every 3 days for total of 7 dosing rounds measured on day 18 after treatment; format: functional; conditions: read-out: TGI; in short: as §2
A549 [19] = assay: Antitumor activity against human A549 cells xenografted in Balb/ca-nu mouse assessed as tumor growth inhibition at 2.5 mg/kg, iv dosed every 3 days for total of 7 dosing rounds measured on day 20 after treatment; format: functional; conditions: read-out: TGI; in short: as §2
A549 [20] = assay: Antitumor activity against human A549 cells xenografted in Balb/ca-nu mouse assessed as tumor growth inhibition at 5 mg/kg, iv dosed every 3 days for total of 7 dosing rounds measured on day 14 after treatment; format: functional; conditions: read-out: TGI; in short: as §2
A549 [21] = assay: Antitumor activity against human A549 cells xenografted in Balb/ca-nu mouse assessed as tumor growth inhibition at 5 mg/kg, iv dosed every 3 days for total of 7 dosing rounds measured on day 16 after treatment; format: functional; conditions: read-out: TGI; in short: as §2
A549 [22] = assay: Antitumor activity against human A549 cells xenografted in Balb/ca-nu mouse assessed as tumor growth inhibition at 5 mg/kg, iv dosed every 3 days for total of 7 dosing rounds measured on day 20 after treatment; format: functional; conditions: read-out: TGI; in short: as §2
A549 [23] = assay: Antitumor activity against human A549 cells xenografted in Balb/ca-nu mouse assessed as tumor growth inhibition at 10 mg/kg, iv dosed every 3 days for total of 7 dosing rounds measured on day 10 after treatment; format: functional; conditions: read-out: TGI; in short: as §2
A549 [24] = assay: Antitumor activity against human A549 cells xenografted in Balb/ca-nu mouse assessed as tumor growth inhibition at 10 mg/kg, iv dosed every 3 days for total of 7 dosing rounds measured on day 12 after treatment; format: functional; conditions: read-out: TGI; in short: as §2
A549 [25] = assay: Antitumor activity against human A549 cells xenografted in Balb/ca-nu mouse assessed as tumor growth inhibition at 10 mg/kg, iv dosed every 3 days for total of 7 dosing rounds measured on day 14 after treatment; format: functional; conditions: read-out: TGI; in short: as §2
A549 [26] = assay: Antitumor activity against human A549 cells xenografted in Balb/ca-nu mouse assessed as tumor growth inhibition at 10 mg/kg, iv dosed every 3 days for total of 7 dosing rounds measured on day 18 after treatment; format: functional; conditions: read-out: TGI; in short: as §2
A549 [27] = assay: Antitumor activity against human A549 cells xenografted in Balb/ca-nu mouse assessed as tumor growth inhibition at 10 mg/kg, iv dosed every 3 days for total of 7 dosing rounds measured on day 20 after treatment; format: functional; conditions: read-out: TGI; in short: as §2
Mus musculus = assay: Toxicity in human A549 cells xenografted Balb/ca-nu mouse assessed as effect on body weight at 2.5 to 10 mg/kg, iv dosed every 3 days for total of 7 dosing rounds measured on day 10 to day 20 after treatment; format: organism-based; design: dose 2.5-10 mg/kg, route intravenous; conditions: in vivo, 72 h; in short: as §2
A549 [28] = assay: Antitumor activity against human A549 cells xenografted in Balb/ca-nu mouse assessed as tumor growth inhibition at 2.5 to 10 mg/kg, iv dosed every 3 days for total of 7 dosing rounds measured after 20 days post dose; format: functional, organism-based; in short: as §2

For `O=C(/C=C/c1cccc(Cl)c1)c1ccc(OCc2cn([C@H]3CC(=O)N4C[C@@H]5CCCN6CCC[C@@H]([C@H]56)[C@H]4C3)nn2)cc1O`, the IC50 [1] was 39.2 µM, the IC50 (A549 [2]) was 5.01 µM and the IC50 (HeLa) was 7.31 µM. The IC50 (MCF7) was 6.25 µM, the “Ratio IC50” value (A549 [3]) was 8 and the Activity (A549 [4]) was “Dose-dependent effect”. It also gave an Activity (A549 [5]) of 57.9%, an Activity (A549 [6]) of 19.8% and an Activity (A549 [7]) of 16.3%. It also gave an Activity (A549 [8]) of 5.99%, an Activity (A549 [9]) of 47.7% and an Activity (A549 [10]) of 31.1%. For the same molecule, the Activity (A549 [11]) was 16.2%, the Activity (A549 [12]) was 4.95% and the Activity (A549 [13]) was 34.2%. It also gave an Activity (A549 [14]) of 33.1%, an Activity (A549 [15]) of 2.57% and an inhibition in vivo at 2.5 mg/kg (A549 [16]) of 5.4%. For the same molecule, the inhibition in vivo at 2.5 mg/kg (A549 [17]) was 12.2%, the inhibition in vivo at 2.5 mg/kg (A549 [18]) was 38.8% and the inhibition in vivo at 2.5 mg/kg (A549 [19]) was 43.9%. For the same molecule, the inhibition in vivo at 5 mg/kg (A549 [20]) was 45.9%, the inhibition in vivo at 5 mg/kg (A549 [21]) was 54.9% and the inhibition in vivo at 5 mg/kg (A549 [22]) was 64.8%. The inhibition in vivo at 10 mg/kg (A549 [23]) was 60.5%, the inhibition in vivo at 10 mg/kg (A549 [24]) was 70.9% and the inhibition in vivo at 10 mg/kg (A549 [25]) was 78.8%. For the same molecule, the inhibition in vivo at 10 mg/kg (A549 [26]) was 86.9%, the inhibition in vivo at 10 mg/kg (A549 [27]) was 89.6% and the Activity (Mus musculus) was “Non-toxic”. The TGI (A549 [28]) was “Dose-dependent effect”.
